According to ChEMBL document CHEMBL1275375, “Properties and synthesis of 2-{2-fluoro (or bromo)-4-[(2-oxocyclopentyl)methyl]phenyl}propanoic acid: nonsteroidal anti-inflammatory drugs with low membrane permeabilizing and gastric lesion-producing activities” (J Med Chem, 2010):
Calls of active or inactive are those of the source. The rule behind the calls is not given here.

How the values were obtained:
[1] = biological target: Prostaglandin G/H synthase 1 (Homo sapiens, UniProt P23219); assay: Inhibition of COX1 in human whole blood assessed as TXB2 biosynthesis after 24 hrs by EIA; type: tissue-based
Summary of the method: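 IC50 taken from a four-parameter logistic fit of dose-response curves. Ratio is COX-1 IC50 / COX-2 IC50. Mean ± SEM, n = 3.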

[2] = biological target: T1, Prostaglandin G/H synthase 2 (Homo sapiens, UniProt P35354); assay: Inhibition of COX2 in human whole blood assessed as PGE2 biosynthesis after 24 hrs by EIA; type: tissue-based
T1 sequence (P35354 whole entry): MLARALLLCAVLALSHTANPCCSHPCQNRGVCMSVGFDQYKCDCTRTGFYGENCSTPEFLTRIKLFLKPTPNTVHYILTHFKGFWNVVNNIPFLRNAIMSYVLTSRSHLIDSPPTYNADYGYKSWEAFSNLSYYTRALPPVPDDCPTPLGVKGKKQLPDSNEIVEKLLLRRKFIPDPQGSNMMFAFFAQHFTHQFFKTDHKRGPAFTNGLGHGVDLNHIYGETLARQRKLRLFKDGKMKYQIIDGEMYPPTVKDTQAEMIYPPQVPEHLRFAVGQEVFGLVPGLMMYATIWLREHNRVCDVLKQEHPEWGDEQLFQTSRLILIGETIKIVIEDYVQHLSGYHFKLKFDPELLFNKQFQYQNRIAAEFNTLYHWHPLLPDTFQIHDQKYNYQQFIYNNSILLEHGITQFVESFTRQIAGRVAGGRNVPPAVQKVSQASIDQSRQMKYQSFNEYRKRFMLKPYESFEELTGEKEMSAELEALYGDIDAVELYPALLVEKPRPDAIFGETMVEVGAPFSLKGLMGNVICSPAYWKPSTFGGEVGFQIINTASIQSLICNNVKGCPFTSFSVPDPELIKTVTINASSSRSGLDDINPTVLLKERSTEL

Homo sapiens = species on record: Homo sapiens; assay: Selectivity ratio of IC50 for human COX1-derived TXB2 biosynthesis to IC50 for human COX2-derived PGE2 biosynthesis
Summary of the method: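 Human whole blood assay of COX-1- and COX-2-derived PG biosynthesis. IC50 taken from a four-parameter logistic fit of dose-response curves. Ratio is COX-1 IC50 / COX-2 IC50. Mean ± SEM, n = 3.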

Rattus norvegicus [3] = assay: Antiinflammatory activity in rat assessed as inhibition of carrageenan-induced paw edema at 13 mg/kg, po administered 1 hr before carrageenan challenge measured after 3 to 6 hrs; type: functional, organism-based; parameters: dose 13 mg/kg
Summary of the method: (§1)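 Oral dosing of rats 1 h before intradermal injection of 1% carrageenan into the left hindpaw. Paw edema measured 3 h and 6 h after carrageenan. Mean ± SEM, n = 3-4, compared with vehicle.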

Rattus norvegicus [4] = assay: Toxicity in Wistar rat assessed as gastric lesion at 52 to 65 mg/kg, po; type: organism-based, Stomach; parameters: dose 52-65 mg/kg, route oral; details: in vivo
Summary of the method: (§2)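 Rats dosed orally (low or high dose); stomachs removed 8 h after dosing and scored for hemorrhagic damage to give a lesion index. Mean ± SEM, n = 3.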

Rattus norvegicus [5] = assay: Antiinflammatory activity against Wistar rat assessed as decrease in gastric level of PGE2 at 52 to 65 mg/kg, po; type: functional, organism-based; details: Stomach
Summary of the method: (§3)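 Rats dosed orally (low or high dose); stomachs removed 8 h later and gastric PGE₂ level measured by EIA. Mean ± SEM, n = 3, compared with vehicle.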

[6] = Membrane permeabilization activity in calcein-loaded liposome assessed as calcein release at […] by fluorescence assay; type: physicochemical; details: artificial membrane
Summary of the method: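 Calcein-loaded liposomes exposed to compound; release of self-quenched calcein into the medium read as a rise in fluorescence. Triton X-100 (10 μM) defined 100% permeabilization. Mean ± SEM, n = 3.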

Rattus norvegicus [7] = assay: Antiinflammatory activity against Wistar rat assessed as decrease in gastric level of PGE2 at 43 to 53 mg/kg, po; type: functional, organism-based; details: Stomach; summary of the method: as §3
Rattus norvegicus [8] = assay: Antiinflammatory activity in rat assessed as inhibition of carrageenan-induced paw edema at 11 mg/kg, po administered 1 hr before carrageenan challenge measured after 3 to 6 hrs; type: functional, organism-based; parameters: dose 11 mg/kg; summary of the method: as §1
Rattus norvegicus [9] = assay: Toxicity in Wistar rat assessed as gastric lesion at 43 to 53 mg/kg, po; type: organism-based, Stomach; parameters: dose 43-53 mg/kg, route oral; details: in vivo; summary of the method: as §2
Rattus norvegicus [10] = assay: Antiinflammatory activity in rat assessed as inhibition of carrageenan-induced paw edema at 10 mg/kg, po administered 1 hr before carrageenan challenge measured after 3 to 6 hrs; type: functional, organism-based; parameters: dose 10 mg/kg; summary of the method: as §1
Rattus norvegicus [11] = assay: Antiinflammatory activity against Wistar rat assessed as decrease in gastric level of PGE2 at 40 to 50 mg/kg, po; type: functional, organism-based; details: Stomach; summary of the method: as §3
Rattus norvegicus [12] = assay: Toxicity in Wistar rat assessed as gastric lesion at 40 to 50 mg/kg, po; type: organism-based, Stomach; parameters: dose 40-50 mg/kg, route oral; details: in vivo; summary of the method: as §2

Chain of Prostaglandin G/H synthase 1 (P23219 whole entry): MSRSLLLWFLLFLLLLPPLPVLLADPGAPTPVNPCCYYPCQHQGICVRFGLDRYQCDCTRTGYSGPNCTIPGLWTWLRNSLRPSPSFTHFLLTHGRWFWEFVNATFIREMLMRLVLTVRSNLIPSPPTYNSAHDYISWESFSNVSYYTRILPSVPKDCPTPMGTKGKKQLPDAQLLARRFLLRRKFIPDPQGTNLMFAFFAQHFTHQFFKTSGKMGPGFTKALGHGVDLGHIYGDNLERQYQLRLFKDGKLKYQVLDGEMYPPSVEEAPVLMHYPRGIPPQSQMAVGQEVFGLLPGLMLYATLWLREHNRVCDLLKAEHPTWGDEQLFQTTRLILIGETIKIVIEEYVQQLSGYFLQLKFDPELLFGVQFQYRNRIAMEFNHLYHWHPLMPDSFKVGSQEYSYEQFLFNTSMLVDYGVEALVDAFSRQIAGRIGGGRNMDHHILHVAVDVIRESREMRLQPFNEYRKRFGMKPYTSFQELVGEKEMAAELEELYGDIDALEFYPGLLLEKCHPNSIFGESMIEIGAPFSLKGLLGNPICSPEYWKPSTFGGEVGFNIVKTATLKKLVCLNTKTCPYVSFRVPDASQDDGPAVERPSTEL

| Compound | IC50 [1] | IC50 [2] | Ratio IC50 (Homo sapiens) | Activity (Rattus norvegicus [3]) | Activity (Rattus norvegicus [4]) | Activity (Rattus norvegicus [5]) | Activity [6] | Activity (Rattus norvegicus [7]) | Activity (Rattus norvegicus [8]) | Activity (Rattus norvegicus [9]) | Activity (Rattus norvegicus [10]) | Activity (Rattus norvegicus [11]) | Activity (Rattus norvegicus [12]) |
| --- | --- | --- | --- | --- | --- | --- | --- | --- | --- | --- | --- | --- | --- |
| CC(C(=O)O)c1ccc(C[C@@H]2CCC[C@@H]2O)cc1Br (relative stereo) | 7.2 µM | 34 µM | 0.2 |  |  |  |  |  |  |  |  |  |  |
| CC(C(=O)[O-])c1ccc(CC2CCCC2=O)cc1F.[Na+] (stereo not drawn) [FLUORO LOXOPROFEN] | 24.2 µM | 14.3 µM | 2.5 |  |  |  | Not Active | Active | Active | Toxic |  |  |  |
| CC(C(=O)[O-])c1ccc(CC2CCCC2=O)cc1.[Na+] (stereo not drawn) [LOXOPROFEN SODIUM] | 23.5 µM | 10.1 µM | 2.5 |  |  |  | Active |  |  |  | Active | Active | Toxic |

More lines, in order of falling IC50 [1], values ahead:

| IC50 [1] | IC50 [2] | Ratio IC50 (Homo sapiens) | Compound | Activity (Rattus norvegicus [3]) | Activity (Rattus norvegicus [4]) | Activity (Rattus norvegicus [5]) | Activity [6] | Activity (Rattus norvegicus [7]) | Activity (Rattus norvegicus [8]) | Activity (Rattus norvegicus [9]) | Activity (Rattus norvegicus [10]) | Activity (Rattus norvegicus [11]) | Activity (Rattus norvegicus [12]) |
| --- | --- | --- | --- | --- | --- | --- | --- | --- | --- | --- | --- | --- | --- |
| 30.3 µM | 65.3 µM | 0.5 | CC(C(=O)[O-])c1ccc(CC2CCCC2=O)cc1Br.[Na+] (stereo not drawn) [BROMOLOXOPROFEN] | Active | Toxic | Active | Not Active |  |  |  |  |  |  |
| 7.7 µM | 48 µM | 0.2 | CC(C(=O)O)c1ccc(C[C@@H]2CCC[C@@H]2O)cc1F (relative stereo) |  |  |  |  |  |  |  |  |  |  |
| 2.2 µM | 8.5 µM | 0.3 | CC(C(=O)O)c1ccc(C[C@H]2CCC[C@@H]2O)cc1Br (relative stereo) |  |  |  |  |  |  |  |  |  |  |
| 0.6 µM | 3.1 µM | 0.4 | CC(C(=O)O)c1ccc(C[C@H]2CCC[C@@H]2O)cc1F (relative stereo) |  |  |  |  |  |  |  |  |  |  |
